This note sets out measurements from ChEMBL document CHEMBL4002547, “Aminopurine and aminoquinazoline scaffolds for development of potential dengue virus inhibitors” (Eur J Med Chem, 2017).

A short description of data set [1]: Inhibition of Dengue virus serotype 2 N-terminal His6-tagged NS5 RdRp activity expressed in baculovirus expression system using poly(C)/5'-biotinylated oligo (G)20 as template/primer assessed as inhibition of [3H]GTP incorporation after 20 mins by scintillation proximity assay. More on the design: species or system dengue virus type 2. (In general: SPA uses beads or plates that emit light when radiolabelled molecules are held near them.)

Data set [2] in a line: Selectivity index, ratio of CC50 for African green monkey Vero B cells to EC50 for Dengue virus serotype 2 infected in African green monkey Vero B cells. It counts as toxicity. As to conditions: read-out: Ratio CC50/EC50. In outline: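 In a CPE-reduction assay, DENV-2 in Vero B cells was run over 7 days with serial compound dilutions, with and without virus. EC50 (inhibition of virus-induced CPE) and CC50 come from microscopic scoring, with MTS/PMS also used for toxicity. The index is CC50/EC50.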

Data set [3] in a line: Cytotoxicity against African green monkey Vero B cells assessed as decrease in cell viability by MTS/PMS assay. The format is cell-based. As to conditions: chlorocebus sabaeus. In outline: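 Vero B cells (African green monkey kidney, ECACC) were incubated for 7 days with serial compound dilutions without virus. Toxicity was quantified by the MTS/PMS method, and CC50 is the compound concentration giving 50% cytotoxicity.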

Data set [4] relates to dengue virus type 2. Nature of the data set: Antiviral activity against Dengue virus serotype 2 infected in African green monkey Vero B cells assessed as inhibition of viral RNA replication after 4 days by RT-qPCR method. It counts as functional. As to conditions: 96 h, read-out: ED50 (the source's name). A general note: Quantitative PCR measures a nucleic acid by following its amplification.

The nature of data set [5]: Cytotoxicity against African green monkey Vero B cells assessed as decrease in cell viability by microscopic method. The format is cell-based. As to conditions: chlorocebus sabaeus. In outline:
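Uninfected Vero B cells were exposed for 7 days to serial compound dilutions. Wells were inspected microscopically for changes in host cell morphology, and CC50 was calculated from the microscopic scoring data.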

Data set [6] concerns dengue virus type 2. Nature of the data set: Antiviral activity against Dengue virus serotype 2 by human cell-based assay. The format is functional.

Where only a bound is given, the exact number is not on record here.

`O=C(O)c1ccccc1NS(=O)(=O)c1cccc(-c2cnn(Cc3ccccc3)c2)c1`: the IC50 in data set [1] is 0.7 µM.
With `COc1ccc(Cn2cnc3c(Cl)nc(Cl)nc32)cc1`, the selectivity ratio in data set [2] turned out to be 2. For the same compound, the half-maximal cytotoxic concentration (CC50) in data set [3] came to 32.4 µM. Moreover, the EC50 in the data set on dengue virus type 2 [4] came out at 17.6 µM.
As for `COc1ccc(Cn2cnc3nc(Cl)nc(Cl)c32)cc1`, the selectivity ratio in data set [2] amounted to 1. In addition, the cytotoxic concentration (CC50) in data set [3] was found to be 12.3 µM. In the data set on dengue virus type 2 [4], the EC50 came to 9.9 µM.
In the same order, the values of `Cc1ccc(Nc2nc(Nc3ccc(F)cc3)nc3ccccc23)c(-c2cc(C)n[nH]2)c1` are 1, 8.7 µM and 6.7 µM.
Turning to `Cc1ccc(Nc2nc(Cl)nc3ccccc23)c(-c2cc(C)n[nH]2)c1`, the selectivity ratio in data set [2] worked out at 11. Also, the CC50 in data set [3] was 97 µM. For the same compound, in the data set on dengue virus type 2 [4], the EC50 is 9.2 µM.
For `Cc1ccc(Nc2nc(Nc3ccc(C)cc3-c3cc(C)n[nH]3)c3ccccc3n2)cc1` the same measures were 2, 5.8 µM and 2.6 µM.
As to `COc1ccc(Cn2cnc3c(Nc4ccc(C)cc4-c4cc(C)n[nH]4)nc(Cl)nc32)cc1`, the CC50 in data set [5] is 10 µM; in data set [3] it was more than 109 µM. Also, the selectivity ratio in data set [2] amounted to 58. For the same compound, in the data set on dengue virus type 2 [4], the EC50 came out at 1.9 µM.
With `COc1ccc(Cn2cnc3c(Nc4ccc(C)cc4Br)nc(Cl)nc32)cc1`, the results for the CC50 in data set [5] and in data set [3] were 63 µM and more than 109 µM, respectively. Further, in data set [2], the selectivity ratio was found to be 15. Further, in the data set with dengue virus type 2 [4], the EC50 was 7.2 µM.
In the case of `Cc1ccc(Nc2nc(Cl)nc3[nH]cnc23)c(-c2cc(C)n[nH]2)c1`, in data set [2], the selectivity ratio was determined as 5. Besides, in data set [3], the cytotoxic concentration (CC50) is more than 147 µM. The EC50 with dengue virus type 2 [4] was determined as 28.9 µM.
`Cc1ccc(Nc2nc(Cl)nc3ccccc23)c(Br)c1`: the figures for the CC50 in data set [5] and in data set [3] were 32 µM and more than 144 µM, respectively. Further, the selectivity ratio in data set [2] is 13. Besides, the EC50 in the data set with dengue virus type 2 [4] amounted to 10.9 µM.
`Clc1ccc(-c2ccc(-c3nc(NCc4cccnc4)c4ccccc4n3)s2)cc1`: in the data set with dengue virus type 2 [6], the EC50 came out at 0.119 µM.
Consider `Cc1ccc(Nc2nc(Cl)nc3[nH]cnc23)c(Br)c1`, for which, in data set [2], the selectivity ratio was found to be 4. The cytotoxic concentration (CC50) in data set [3] was more than 148 µM. Moreover, the EC50 in the data set with dengue virus type 2 [4] was determined as 33.5 µM.

The IC50 is the concentration needed to halve the response being measured. As a reminder, the CC50 is the concentration at which the toxic effect on the cells reaches its halfway point.
